Published values gathered from unrelated publications.
Compare with care: the assays were run in different laboratories.
Target: Dual specificity protein kinase CLK2 (CLK2, Homo sapiens, UniProt P49760)

| SMILES | assay | conditions | quantity | value |
| --- | --- | --- | --- | --- |
| CC(C)(C)c1cc(C=C(C#N)C#N)cc(Br)c1O | enzyme activity, inhibitor | 0.5 µM | remaining activity | 104% |
| COc1ncccc1-c1cnn2ccc(N3CCN(C(=O)OC(C)C)CC3)nc12 | binding, competition with immobilised ligand | 1 µM | remaining binding | 100% |
| Cc1nn(C)cc1-c1nc2c(N3CCN(Cc4ccc(Cl)cc4)CC3)c(Cl)cnc2[nH]1 | binding, competition with immobilised ligand | 1 µM | remaining binding | 77% |
| Nc1ncc(-c2nc(N3CCOCC3)nc(N3CCOCC3)n2)c(C(F)F)n1 | binding, competition with immobilised ligand | 10 µM | remaining binding | 41% |
| N#CC1(c2ccccn2)CCN(Cc2cc(C(=O)O)c(=O)n3ccccc23)CC1 | cell-free assay, competition with immobilised ligand | 1 µM | remaining binding | 100% |
| COc1cc(Nc2ncc(F)c(Nc3ccc4c(n3)NC(=O)C(C)(C)O4)n2)cc(OC)c1OC | binding, competition with immobilised ligand | 10 µM | inhibition | 84% |
| Cn1cc(-c2cccc(N3CCc4c(sc5c4CC(C)(C)C5)C3=O)c2CO)cc(Nc2ccncn2)c1=O | enzyme activity, inhibitor | 1 µM | inhibition | 4% |
| C#Cc1n[nH]c2c(-c3cn([C@@H](C)c4ccccn4)c(=O)[nH]c3=O)cc(F)cc12 | enzyme activity, inhibitor | 0.1 µM | inhibition | 7.4% |
| Cn1cncc1[C@@](O)(COc1ccc(C#N)cc1-c1ccc(OC(F)(F)F)cc1)c1ccc(C#N)cc1 | cell-free assay, competition with immobilised ligand | 1 µM | remaining binding | 90% |
| Cn1cc(-c2cc(F)cc(N3CCn4c(cc5c4CCCC5)C3=O)c2CO)cc(Nc2ccc(N3CCN(C4COC4)CC3)cn2)c1=O | enzyme activity, inhibitor | 0.1 µM | inhibition | 7% |
| O=c1[nH]c2ccccc2n1C1CCN(Cc2ccc(-c3[nH]c4cc5ncnc5cc4nc3-c3ccccc3)cc2)CC1 | cell-free assay | 0.5 µM | remaining signal | 114% |
